Results reported in ChEMBL document CHEMBL4706509, “Oligosaccharide-camptothecin conjugates as potential antineoplastic drugs: Design, synthesis and biological evaluation” (Eur J Med Chem, 2020).
≈ marks a conversion by molar mass, not a printed value. Calls of active or inactive are those of the source. No cut-off for these calls is given here.

Experiments:
HepG2 = experiment: Antitumor activity against human HepG2 cells assessed as inhibition of cell growth measured after 48 hrs by MTT assay; format: functional, cell-based; conditions: HepG2, 48 h
Summary of the method: (§1)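 MTT assay; cells seeded in 96-well plates, exposed 48 h to freshly prepared compound at five concentrations, four replicate wells each; MTT (5 mg/mL) added for 4 h, formazan dissolved in DMSO, absorbance at 490 nm. IC50 by nonlinear regression; mean of three independent experiments.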

HCT-116 = experiment: Antitumor activity against human HCT-116 cells assessed as inhibition of cell growth measured after 48 hrs by MTT assay; format: functional, cell-based; conditions: HCT-116, 48 h; summary of the method: as §1
SW1990 = experiment: Antitumor activity against human SW1990 cells assessed as inhibition of cell growth measured after 48 hrs by MTT assay; format: functional, cell-based; conditions: SW1990, 48 h; summary of the method: as §1
HEK293 = experiment: Cytotoxicity against human HEK293 cells assessed as reduction in cell viability measured after 48 hrs by MTT assay; format: cell-based; conditions: HEK293, 48 h; summary of the method: as §1
[1] = biological target: T1, DNA topoisomerase 1 (Homo sapiens) (UniProt P11387); experiment: Inhibition of human recombinant Topoisomerase 1 using supercoiled pBR322 DNA as substrate at 50 uM incubated for 30 mins by ethidium bromide staining based agarose gel electrophoresis
T1 sequence (whole entry): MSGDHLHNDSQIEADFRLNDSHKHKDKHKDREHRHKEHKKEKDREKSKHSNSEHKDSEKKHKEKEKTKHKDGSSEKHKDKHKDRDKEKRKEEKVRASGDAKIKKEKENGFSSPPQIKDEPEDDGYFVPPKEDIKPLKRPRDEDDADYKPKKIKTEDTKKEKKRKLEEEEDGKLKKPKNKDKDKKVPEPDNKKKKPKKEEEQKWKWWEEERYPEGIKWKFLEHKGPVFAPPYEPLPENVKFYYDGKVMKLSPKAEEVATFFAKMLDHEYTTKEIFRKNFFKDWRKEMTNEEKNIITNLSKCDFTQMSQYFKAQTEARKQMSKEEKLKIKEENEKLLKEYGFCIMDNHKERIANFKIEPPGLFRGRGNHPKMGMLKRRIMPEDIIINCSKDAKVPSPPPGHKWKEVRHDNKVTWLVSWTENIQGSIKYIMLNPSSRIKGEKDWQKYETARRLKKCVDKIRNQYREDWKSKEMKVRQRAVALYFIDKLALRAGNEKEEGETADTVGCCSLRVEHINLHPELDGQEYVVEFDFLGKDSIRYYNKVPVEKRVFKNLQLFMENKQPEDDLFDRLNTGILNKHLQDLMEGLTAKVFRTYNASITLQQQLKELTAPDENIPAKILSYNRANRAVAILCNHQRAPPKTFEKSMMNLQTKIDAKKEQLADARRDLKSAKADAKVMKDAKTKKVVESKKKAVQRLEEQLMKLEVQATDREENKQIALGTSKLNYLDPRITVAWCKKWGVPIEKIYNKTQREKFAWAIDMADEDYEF
Summary of the method: (§2)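 Cell-free relaxation assay: 1 U recombinant human Topo I with 0.5 µg supercoiled pBR322 in Topo I buffer (Tris-HCl pH 8.0, KCl, MgCl2, DTT, 0.1% BSA), 37 °C for 30 min. 10-HCPT and irinotecan as positive controls. Supercoiled, relaxed and nicked forms resolved on 0.8% agarose in TAE, 90 V for 2 h, ethidium bromide stained.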

[2] = biological target: T1, DNA topoisomerase 1 (Homo sapiens); experiment: Inhibition of human recombinant Topoisomerase 1 using supercoiled pBR322 DNA as substrate at 100 uM incubated for 30 mins by ethidium bromide staining based agarose gel electrophoresis; summary of the method: as §2
[3] = Aqueous solubility of the compound in 0.1 M Na2HPO4 solution at pH 7.4 incubated for 24 hrs by HPLC analysis; format: physicochemical; conditions: for solubility at 24 h: 0.1 M Na2HPO4 solution, pH 7.4
Summary of the method: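 Excess solid shaken in 0.2 mL 0.1 M phosphate buffer, pH 7.4, at 25 °C for 24 h, then filtered. Filtrate (100 µL) diluted to 1.5 mL and analysed by isocratic HPLC (CH3CN:H2O 40/60, 1.0 mL/min, 35 °C column, 254 nm). Concentration read from a calibration curve built from DMSO standards. Values are the mean of triplicate determinations, in mg/mL.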

[4] = Stability of compound in 10% phosphate buffer assessed as proportion of lactone form level at pH 7.4 measured after 48 hrs by HPLC analysis; format: physicochemical; conditions: read-out: Drug metabolism
Summary of the method: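 1.0 mg dissolved in 50 mL 0.1 M phosphate buffer, pH 7.4, and shaken at 37 °C. […] Lactone versus carboxylate (ring-opened) form quantified by HPLC area normalisation. Mean of triplicate determinations.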

[5] = Toxicity in iv dosed ICR mouse measured for 14 days; format: organism-based; conditions: in vivo, time 14 day
[6] = Ratio of test compound solubility to camptothecin solubility in 0.1 M Na2HPO4 solution at pH 7.4 incubated for 24 hrs by HPLC analysis; format: physicochemical; conditions: buffer, pH 7.4, 24 h

Compound	IC50 (HepG2) [µM]	IC50 (HCT-116) [µM]	IC50 (SW1990) [µM]	IC50 (HEK293) [µM]	inhibition [1]	inhibition [2]	solubility at 24 h [3] [µg/mL]	remaining at 48 h [4] [%]	LD50 at 336 h [5] [mg/kg]	solubility ([3]; buffer, pH 7.4, 24 h) [µg/mL]	Ratio [6]
CC[C@@]1(OC(=O)NCCOCCO[C@@H]2O[C@H](COC(C)=O)[C@H](OC(C)=O)[C@H](OC(C)=O)[C@H]2OC(C)=O)C(=O)OCc2c1cc1n(c2=O)Cc2cc3ccccc3nc2-1	5.6	3.5	15.7	> 100	Active	Active	500 (≈ 617 µM)	91			
CCc1c2c(nc3ccc(OC(=O)N4CCC(N5CCCCC5)CC4)cc13)-c1cc3c(c(=O)n1C2)COC(=O)[C@]3(O)CC [IRINOTECAN]	> 100	> 100	> 100	> 100		Active			85.1		
CC[C@@]1(O)C(=O)OCc2c1cc1n(c2=O)Cc2cc3ccccc3nc2-1 [CAMPTOTHECIN]	0.4	0.4	0.2	0.6				5		60 (≈ 172 µM)	
CC[C@@]1(OC(=O)NCCOCCO[C@@H]2O[C@H](CO)[C@@H](O)[C@H](OC(N)=O)[C@@H]2O)C(=O)OCc2c1cc1n(c2=O)Cc2cc3ccccc3nc2-1	0.9	1.2	5.2	52.1	Active	Active	16300 (≈ 23800 µM)	92			2717
